Shown are actives, neighbours in structure and some others; about 2.5% of the full set was active somewhere.
PMI activator: activators of human PMI, primary screen, biochemical, fluorescence intensity, near-Km mannose 6-phosphate; hit rate 0.005% among 190,000; activation factor at 20 µM; Mannose-6-phosphate isomerase (Homo sapiens), P34949; purified human PMI, coupled resazurin fluorescence, 20 min; active compounds read high; 1 = vehicle control, 0 substrate-free wells;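 active = activation factor of 2 or more at 20 µM, relative to plate controls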
Diaph inh CS: diaphorase inhibitors and chemical oxidizers, primary screen, counter-screen for diaphorase-coupled primary assays, biochemical, uHTS, resorufin fluorescence | inhibition, % at 20 µM | AID 1217, 2008 | hit rate 0.69% among 190,000 | diaphorase resazurin-to-resorufin fluorescence, NADH, 16 min; bacterial (C. kluyveri) enzyme, not human;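 active = primary screen inhibition at 20 µM above a set limit, cut at about 50% in these data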;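 also: plate controls were DMSO with full reaction for no effect and wells lacking NADH for full effect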
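Assay system: diaphorase enzyme from Clostridium kluyveri. Quantity: enzyme working solution with 0.14 U/mL diaphorase. Schedule: reaction incubation of 16 min at room temperature. Technique: resorufin fluorescence, excitation 544 nm, emission 590 nm. Controls: No-NADH positive control and DMSO neutral control.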
FLuc inh counter: firefly luciferase enzyme inhibitors, primary screen, artefact control for luciferase-based inhibitor screens, biochemical, luminescence, ATPLite; Luciferin 4-monooxygenase (Photinus pyralis), P08659; 10 min; inhibition, % at 10 µM; hit rate 1.5% among 200,000;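 active = inhibition above about 50% when tested at 10 µM, limit read from the data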
Target sequence (P08659 whole entry, looked up): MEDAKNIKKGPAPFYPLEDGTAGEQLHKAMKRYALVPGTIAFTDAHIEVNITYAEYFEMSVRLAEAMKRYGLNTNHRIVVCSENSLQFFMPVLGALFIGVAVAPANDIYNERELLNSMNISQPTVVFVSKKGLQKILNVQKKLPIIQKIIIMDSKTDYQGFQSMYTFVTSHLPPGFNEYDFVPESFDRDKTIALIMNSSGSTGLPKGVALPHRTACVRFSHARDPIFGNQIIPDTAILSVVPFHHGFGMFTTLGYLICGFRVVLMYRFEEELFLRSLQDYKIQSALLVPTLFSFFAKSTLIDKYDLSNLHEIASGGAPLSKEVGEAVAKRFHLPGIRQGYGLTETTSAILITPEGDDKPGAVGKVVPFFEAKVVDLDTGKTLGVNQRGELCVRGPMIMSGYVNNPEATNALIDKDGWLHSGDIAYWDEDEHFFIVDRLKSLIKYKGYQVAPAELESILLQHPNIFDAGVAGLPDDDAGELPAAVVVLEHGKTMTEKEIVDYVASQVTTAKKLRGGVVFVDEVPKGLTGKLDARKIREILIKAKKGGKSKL
Diaph act CS: compounds boosting diaphorase resazurin reduction – biochemical, uHTS, resorufin fluorescence, counter-screen for diaphorase-coupled primary assays, primary screen; hit rate 0.005% among 190,000; Diaphorase/resazurin coupled assay, 16 min; active compounds read high; 1 = vehicle wells, 0 = NADH-free wells; activation factor at 20 µM;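 active = diaphorase activity raised at least twofold by the compound at 20 µM; inactive = activation factor below 2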
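test system = bacterial diaphorase enzyme (C. kluyveri) | quantity = enzyme 0.07 U/mL final | reagent = NADH substrate 0.114 mM plus resazurin dye 0.1 mM, final | incubation = 16 min enzyme reaction, ambient temperature | buffer or medium = HEPES pH 7.4 buffer with MgCl2 and Tween 20 | signal = fluorescence of resorufin, 544 nm excitation, 590 nm emission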
PMI act satM6P: human PMI activators, high substrate, primary screen, biochemical, fluorescence intensity, near-saturating mannose 6-phosphate; activation factor at 20 µM; hit rate 0.34% among 190,000; Mannose-6-phosphate isomerase (Homo sapiens), P34949; coupled PMI enzyme assay, resazurin fluorescence, 20 min; active compounds read high; 1 = untreated enzyme, 0 = substrate-free blank;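 active = activation factor of 2 or more at 20 µM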
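Test system: human PMI in coupled enzyme assay; Input: PMI at 15 ng/mL final; Medium: HEPES buffer, pH 7.4; Schedule: 20 min incubation at room temperature; Technique: resorufin fluorescence at Ex 544/Em 590 nm; Compound: 20 µM single dose; Probe or stimulus: Near-saturating mannose-6-phosphate, 1.0 mM.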
FLuc act counter: FLuc activators, initial screening, artefact control for FLuc-dependent activation tests, biochemical, ATPlite luminescence | 200,000 tested, under 10 active | Luciferin 4-monooxygenase (Photinus pyralis), P08659 | activation factor at 10 µM | AID 1027, 2008 | ATPlite luciferase biochemical, 10 min; 0 = ATP-free wells, 1 = DMSO control;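 active = luciferase activation factor, scaled between plate controls, of at least 2 with compound at 10 µM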
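Assay system: Luciferase/luciferin detection reagent, cell-free biochemical luciferase assay / Read-out: luciferase activation / Benchmarks: No-ATP low control, compound-free enzyme-plus-ATP high control / Medium: PBS buffer for ATP / Detection: luminescence measurement of luciferase light output / Schedule: 10 min at ambient temperature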
Numbers without * were called inactive.

SMILES | PMI activator | Diaph inh CS | FLuc inh counter | Diaph act CS | PMI act satM6P | FLuc act counter
Cc1cccc(NC(=S)NNC(=O)c2csc(C(C)C)c2)c1 | 1 | 10.0 | 53.8* | 0.9 | 1.1 | 0.5
CCc1ccc(CC)c(S(=O)(=O)Nc2ccc(O)c(C(=O)O)c2)c1 | 0.8 | 26.7 | 0.2 | 0.7 | 0.8 | 1
Cc1cccc(C(=O)O/N=C(\N)c2cccc([N+](=O)[O-])c2)c1 | 1 | 7.9 | 87.1* | 0.9 | 1 | 0.1
N/C(=N\OC(=O)c1ccc2c(c1)OCO2)c1cccc([N+](=O)[O-])c1 | 0.9 | 12.2 | 95.9* | 0.9 | 0.9 | 0
Cc1cccc(-n2c(SCc3cc(=O)n4c(C)cccc4n3)nc3[nH]ncc3c2=O)c1 | 0.9 | 14.6 | -0.5 | 0.9 | 1 | 1
O=C(/C=C/c1ccco1)Nc1cccnc1 | 1.1 | 13.3 | 33.4 | 0.9 | 1 | 0.7
O=S(=O)(c1ccccc1Br)N1CCC(O)(c2cccnc2)CC1 | 1 | 37.1 | -5.6 | 0.6 | 1 | 1.1
CC(=O)c1c(NCCc2ccccc2)nc(=S)n(-c2ccccc2)c1C | 0.8 | 87.7* | -4.4 | 0.1 | 0.6 | 1
Cc1cc(OC(C)C(=O)N/N=C/CC(C)c2ccccc2)ccc1Cl (configuration not stated) | 1.1 | -3.6 | -10.6 | 1 | 1.1 | 1.1
Oc1ccc(CN2CCCCC2)c2cccnc12 | 0.6 | 58.2* | -6.2 | 0.4 | 0.5 | 1.1
COc1ccccc1-c1nnc(NC(=O)C(C)Sc2nncn2C)s1 (configuration not stated) | 1 | 10.0 | 32.1 | 0.9 | 1 | 0.7
CN(c1ccccc1)S(=O)(=O)c1cccc(C(=O)Nc2ccc3c(c2)CCC3)c1 | 0.9 | 10.0 | -1.4 | 0.9 | 1 | 1
O=[N+]([O-])c1c(NCCCO)cc(Sc2nc3ccccc3s2)c2nonc12 | 0.3 | 70.9* | -1.2 | 0.3 | 0.6 | 1
O=C(COC(=O)c1cccc(S(=O)(=O)N2CCCCC2)c1)NC1CCCc2ccccc21 (configuration not stated) | 0.9 | 22.9 | -9.5 | 0.8 | 0.9 | 1.1
O=C(/C=C\Nc1ccccc1Br)c1ccc2c(c1)OCO2 | 1.1 | -4.0 | 97.1* | 1 | 1 | 0
Cc1ccc(C(=O)O/N=C/c2ccc3c(c2)OCO3)cc1 | 1 | 3.6 | 58.8* | 1 | 1 | 0.4
Cc1oc(-c2nc3ccccc3n2C)cc1C(=O)c1ccccc1 | 1.3 | 10.2 | 90.0* | 0.9 | 1.4 | 0.1
CCCCCC(=O)Nc1sc(C)c(C)c1C#N | 0.8 | 0.2 | -4.3 | 1 | 1 | 1
O=c1c2c(nc3cc(-c4ccc(F)cc4)[nH]n13)CCCC2 | 1 | -1.6 | 67.6* | 1 | 1 | 0.3
COc1ccc(C(=O)C2CCN(C(=S)NCC3CCCO3)CC2)cc1 (configuration not stated) | 1 | 13.1 | -3.3 | 0.9 | 0.9 | 1
Cn1cc(C(=O)c2ccccc2)cc1-c1nc2ccccc2n1C | 0.8 | 20.1 | -7.7 | 0.8 | 0.8 | 1.1
Cc1ccc(C(=O)Nc2ccc([N+](=O)[O-])cn2)o1 | 1 | 1.5 | 14.8 | 1 | 1 | 0.9
Cc1nc2cc(NC(=O)Nc3nccs3)ccc2n1C | 0.9 | -4.9 | 81.0* | 1 | 0.9 | 0.2
Cc1ccc(-n2c(O)c(C=Nc3ccccc3-c3n[nH]c(=S)[nH]c3=O)c3ccccc3c2=O)cc1C | 0.9 | 75.5* | -3.2 | 0.2 | 0.8 | 1
COC(=O)c1ccc(N/C=C\C(=O)c2ccc3c(c2)OCO3)cc1 | 1.1 | -5.0 | 16.3 | 1.1 | 1 | 0.8
CCCc1ccc(-c2cc(C(=O)NN3CCOCC3)c3ccccc3n2)cc1 | 0.9 | 18.8 | 58.9* | 0.8 | 0.9 | 0.4
N/C(=N\OC(=O)c1cccs1)c1cccc([N+](=O)[O-])c1 | 1.2 | -0.8 | 86.7* | 1 | 1.1 | 0.1

Assay outcomes deposited in PubChem BioAssay by Sanford-Burnham Center for Chemical Genomics.
